Test results as given in ChEMBL document CHEMBL1154522, “Aryl sulfamates are broad spectrum inactivators of sulfatases: effects on sulfatases from various sources” (Bioorg Med Chem Lett, 2009).

Columns and labels:
[1] = Dissociation constant, pKa of the compound; type: physicochemical
Arylsulfatase = Arylsulfatase (Pseudomonas aeruginosa (strain ATCC 15692 / PAO1 / 1C / PRS 101 / LMG12228), UniProt P51691); assay: Inhibition of Pseudomonas aeruginosa recombinant arylsulfatase A expressed in Escherichia coli
[2] = Inhibition of Helix pomatia type H1 recombinant sulfatase expressed in Escherichia coli
Summary of the method: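 Snail sulfatase incubated at pH 7 with 0–500 µM 3-nitrophenyl sulfamate; residual activity plotted semi-logarithmically against time, and pseudo-first-order rates replotted against inactivator concentration to fit Ki and kinact (E + I ⇌ E·I → E–P).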

[3] = Inhibition of Patella vulgata type 5 recombinant sulfatase expressed in Escherichia coli
Summary of the method: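 Limpet sulfatase at pH 7 with 0–12.5 mM sulfamate; semi-logarithmic plots of residual activity over time, inactivation rates replotted against concentration to give Ki and kinact.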

[4] = Inhibition of abalone entrails type 8 recombinant sulfatase expressed in Escherichia coli by fast phase inactivation; parameters: species or system Haliotis corrugata
[5] = Inhibition of abalone entrails type 8 recombinant sulfatase expressed in Escherichia coli by slow phase inactivation; parameters: species or system Haliotis corrugata
[6] = Chemical decomposition at pH 7 after 15 mins; details: buffer

Arylsulfatase, sequence (P51691 whole entry): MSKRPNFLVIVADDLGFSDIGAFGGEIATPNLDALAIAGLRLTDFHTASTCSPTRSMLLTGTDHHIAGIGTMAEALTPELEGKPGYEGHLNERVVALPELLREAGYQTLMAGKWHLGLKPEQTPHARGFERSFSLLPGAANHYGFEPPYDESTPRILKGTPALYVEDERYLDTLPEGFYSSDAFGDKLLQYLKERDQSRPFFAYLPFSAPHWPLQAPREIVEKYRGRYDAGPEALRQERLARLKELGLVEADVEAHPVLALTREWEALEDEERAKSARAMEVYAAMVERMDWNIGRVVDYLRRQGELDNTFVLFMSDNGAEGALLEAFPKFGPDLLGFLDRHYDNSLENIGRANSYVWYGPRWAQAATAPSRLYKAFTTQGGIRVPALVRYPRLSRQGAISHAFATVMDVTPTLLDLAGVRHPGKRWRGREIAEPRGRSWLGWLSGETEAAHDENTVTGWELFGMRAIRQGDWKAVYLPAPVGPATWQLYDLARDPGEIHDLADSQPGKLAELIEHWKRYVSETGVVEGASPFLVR

Compound | pKa [1] | Ki (Arylsulfatase) | Ki [2] | Ki [3] | Ki [4] | Ki [5] | decomposed at 0.25 h [6]
O=[N+]([O-])c1ccc(OS(=O)(=O)O)cc1 | 7.14 |  |  |  |  |  | 
NS(=O)(=O)Oc1cccc([N+](=O)[O-])c1 |  | 0.13 µM | 35 µM | 980 µM | 1600 µM | 5000 µM | 4.2%
